Laboratory results taken from ChEMBL document CHEMBL1157529, “Lantadenes and their esters as potential antitumor agents” (J Nat Prod, 2008).
Values after ≈ are worked out from the molar mass of the structure shown.

Key:
HL-60 = experiment: Cytotoxicity against human HL60 cells after 48 hrs by MTT assay; type: functional, cell-based; conditions: HL-60, 48 h
In short: (§1)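 HL-60, HeLa, colon 502713 and A-549 cells grown in RPMI with 10% FBS, streptomycin and penicillin at 37 °C, 5% CO2. Cells (2 × […]/0.1 mL well) exposed 48 h to serial compound dilutions. MTT added for the final 4 h at 37 °C. Formazan extracted in DMSO and read at 540 nm. Mean and standard deviation of triplicate assays.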

HeLa = experiment: Cytotoxicity against human HeLa cells after 48 hrs by MTT assay; type: functional, cell-based; in short: as §1
[1] = Cytotoxicity against human colon 502713 cells after 48 hrs by MTT assay; type: functional, cell-based; conditions: Homo sapiens, 502713, 48 h; in short: as §1
A549 = experiment: Cytotoxicity against human A549 cells after 48 hrs by MTT assay; type: functional, cell-based; conditions: A549, 48 h; in short: as §1
[2] = Inhibition of DMBA-induced/TPA-promoted carcinogenesis in Swiss albino mouse squamous cells assessed as survival rate administered orally 1 week before DMBA administration and continued for 20 weeks relative to DMPA/TPA treated control; type: functional
In short: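 Female Swiss albino mice (LACCA, 6 weeks, 18-22 g), depilated back; DMBA 100 nmol/100 µL acetone topically for 2 weeks, then TPA 1.7 nmol/100 µL acetone twice weekly for 18 weeks. Compounds given orally as suspension in water/carboxymethyl cellulose from 1 week before DMBA for 20 weeks, n = 10/group. Number of surviving animals recorded at 20 weeks.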

[3] = Inhibition of DMBA-induced/TPA-promoted carcinogenesis in Swiss albino mouse squamous cells assessed as incidence of skin papillomas administered orally 1 week before DMBA administration and continued for 20 weeks relative to DMPA/TPA treated control; type: functional
In short: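 Female Swiss albino mice (LACCA, 6 weeks, 18-22 g), backs depilated. DMBA 100 nmol in 100 µL acetone applied topically for 2 weeks, then TPA 1.7 nmol in 100 µL acetone twice weekly for 18 weeks. Compounds given orally in water/carboxymethyl cellulose, starting 1 week before DMBA, for 20 weeks. n = 10 per group. Papilloma incidence, body weight and survival recorded.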

Row | SMILES | IC50 (HL-60) [µg/mL] | IC50 (HeLa) [µg/mL] | IC50 [1] [µg/mL] | IC50 (A549) [µg/mL] | survival rate [2] [%] | inhibition (INH) [3] [%]
1 | CC(=O)O[C@H]1C(=O)[C@@]2(C)[C@H]([C@H](OC(=O)c3ccccc3)[C@]3(O)C[C@H](OC(=O)[C@H](O)[C@@H](NC(=O)c4ccccc4)c4ccccc4)C(C)=C1C3(C)C)[C@]1(OC(C)=O)CO[C@@H]1C[C@@H]2O [PACLITAXEL] | < 2 | > 3 | < 2 | < 2 | – | –
2 | CC(C)C(=O)O[C@@H]1CC(C)(C)C[C@H]2C3=CC[C@@H]4[C@@]5(C)CCC(=O)C(C)(C)[C@@H]5CC[C@@]4(C)[C@]3(C)CC[C@@]12C(=O)O | 41.2 (≈ 76.2 µM) | 43.6 (≈ 80.6 µM) | 37.6 (≈ 69.5 µM) | 44.2 (≈ 81.7 µM) | 80 | –
3 | CCCC(=O)O[C@@H]1CC(C)(C)C[C@H]2C3=CC[C@@H]4[C@@]5(C)CCC(=O)C(C)(C)[C@@H]5CC[C@@]4(C)[C@]3(C)CC[C@@]12C(=O)OC | 19.3 (≈ 34.8 µM) | 20.1 (≈ 36.2 µM) | 21.1 (≈ 38 µM) | 22.4 (≈ 40.4 µM) | 80 | 12.4
4 | COC(=O)[C@@]12CC[C@]3(C)C(=CC[C@@H]4[C@@]5(C)CCC(=O)C(C)(C)[C@@H]5CC[C@]43C)[C@@H]1CC(C)(C)C[C@H]2OC(=O)c1ccccc1 | 48 (≈ 81.5 µM) | 50.7 (≈ 86.1 µM) | > 100 | > 100 | – | –
5 | CCC(=O)O[C@@H]1CC(C)(C)C[C@H]2C3=CC[C@@H]4[C@@]5(C)CCC(=O)C(C)(C)[C@@H]5CC[C@@]4(C)[C@]3(C)CC[C@@]12C(=O)O | 26.4 (≈ 50.1 µM) | 28.6 (≈ 54.3 µM) | 25.4 (≈ 48.2 µM) | 29.6 (≈ 56.2 µM) | 80 | 19.6
6 | CC(=O)O[C@@H]1CC(C)(C)C[C@H]2C3=CC[C@@H]4[C@@]5(C)CCC(=O)C(C)(C)[C@@H]5CC[C@@]4(C)[C@]3(C)CC[C@@]12C(=O)O | 38.5 (≈ 75.1 µM) | 37.3 (≈ 72.7 µM) | 34.4 (≈ 67.1 µM) | 36.8 (≈ 71.8 µM) | – | –
7 | CCC(=O)O[C@@H]1CC(C)(C)C[C@H]2C3=CC[C@@H]4[C@@]5(C)CCC(=O)C(C)(C)[C@@H]5CC[C@@]4(C)[C@]3(C)CC[C@@]12C(=O)OC | 24.2 (≈ 44.7 µM) | 26.4 (≈ 48.8 µM) | 22.4 (≈ 41.4 µM) | 28.4 (≈ 52.5 µM) | 80 | 17.9
8 | COC(=O)[C@@]12CC[C@]3(C)C(=CC[C@@H]4[C@@]5(C)CCC(=O)C(C)(C)[C@@H]5CC[C@]43C)[C@@H]1CC(C)(C)C[C@H]2OC(C)=O | 37.3 (≈ 70.8 µM) | 36.2 (≈ 68.7 µM) | 34.6 (≈ 65.7 µM) | 36.8 (≈ 69.9 µM) | – | –
9 | COC(=O)[C@@]12CC[C@]3(C)C(=CC[C@@H]4[C@@]5(C)CCC(=O)C(C)(C)[C@@H]5CC[C@]43C)[C@@H]1CC(C)(C)C[C@H]2OC(=O)C(C)C | 39.5 (≈ 71.2 µM) | 41.1 (≈ 74.1 µM) | 38.1 (≈ 68.7 µM) | 42.2 (≈ 76.1 µM) | – | –
10 | CCCC(=O)O[C@@H]1CC(C)(C)C[C@H]2C3=CC[C@@H]4[C@@]5(C)CCC(=O)C(C)(C)[C@@H]5CC[C@@]4(C)[C@]3(C)CC[C@@]12C(=O)O | 21.6 (≈ 39.9 µM) | 22.8 (≈ 42.2 µM) | 25.2 (≈ 46.6 µM) | 27.1 (≈ 50.1 µM) | – | 17.2
11 | COC(=O)[C@@]12CC[C@]3(C)C(=CC[C@@H]4[C@@]5(C)CCC(=O)C(C)(C)[C@@H]5CC[C@]43C)[C@@H]1CC(C)(C)C[C@H]2O | 70.6 (≈ 146 µM) | > 100 | 72.4 (≈ 149 µM) | 84.2 (≈ 174 µM) | – | –
12 | C/C=C(/C)C(=O)O[C@@H]1CC(C)(C)C[C@H]2C3=CC[C@@H]4[C@@]5(C)CCC(=O)C(C)(C)[C@@H]5CC[C@@]4(C)[C@]3(C)CC[C@@]12C(=O)O [LANTADENE A] | 19.8 (≈ 35.8 µM) | 23.3 (≈ 42.1 µM) | 21.3 (≈ 38.5 µM) | 21.8 (≈ 39.4 µM) | – | 18.1
13 | CC1(C)C[C@@H](O)[C@]2(C(=O)O)CC[C@]3(C)C(=CC[C@@H]4[C@@]5(C)CCC(=O)C(C)(C)[C@@H]5CC[C@]43C)[C@@H]2C1 | < 100 | > 100 | > 100 | > 100 | – | –
14 | CC1(C)C[C@@H](OC(=O)c2ccccc2)[C@]2(C(=O)O)CC[C@]3(C)C(=CC[C@@H]4[C@@]5(C)CCC(=O)C(C)(C)[C@@H]5CC[C@]43C)[C@@H]2C1 | 50.8 (≈ 88.4 µM) | 46.3 (≈ 80.5 µM) | 51.2 (≈ 89.1 µM) | > 100 | – | –
